Common to all, as to format: functional, cell-based
In test [1] the test system is Escherichia coli. In words: Inhibition of enteroaggregative Escherichia coli 042 adherence to human Hep2 cells pretreated by adherence assay. Conditions: HEp-2. In short, it runs like this: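 HEp-2 monolayers, confluent unless otherwise specified, in chambered slides were exposed to antibiotic or controls for 4, 8, 16, 18 or 24 h, then washed three times with PBS. EAEC O42 (7 × 10^6 to 1 × 10^7 in DMEM, 10% FBS, 1% D-mannose) was added for 3 h at 37°C. Attachment was assessed microscopically after Wright-Giemsa staining.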

The subject of test [2] is Escherichia coli. Nature of the test: Inhibition of enteroaggregative Escherichia coli 042 adherence to human Hep2 cells pretreated at 32 ug/ml for 24 hrs by adherence assay. Particulars: HEp-2. In short, it runs like this: (§1)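 Confluent cells in 24-well plates, in DMEM with 10% FBS and no antibiotics, were pretreated with drug (from acetone stock) or an equal volume of acetone, then washed three times with PBS. HEp-2 received 8, 32 or 64 μg/ml; the other lines 32 or 64 μg/ml for 24 h. Cells were then infected for 3 h at 37°C (next note).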

Test [3] relates to HEp-2. In words: Effect on cytokine level in human Hep2 cells assessed as MIP4 level pretreated at 64 ug/ml for 24 hrs. In short, it runs like this: (§2)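 Confluent HEp-2 cells on chambered slides were given fresh medium containing antibiotic at 64 μg/ml, acetone diluent (64 μl), or no antibiotic. Supernatants collected 24 h later were probed on a cytokine array membrane covering GM-CSF, MIPs, MMP3, RANTES, TGF-β, IFN-γ, TNFRI/II, VCAM-1, VEGF and interleukins. Each analyte was read as detected or not detected.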

Test [4] deals with HEp-2. In words: Effect on cytokine level in human Hep2 cells assessed as IL-4 level pretreated at 64 ug/ml for 24 hrs. In short, it runs like this:
as §2

In test [5] the test system is Escherichia coli. Nature of the test: Inhibition of enteroaggregative Escherichia coli 042 adherence to human HeLa cells pretreated at 64 ug/ml for 24 hrs by adherence assay. In short, it runs like this: as §1
Test [6] relates to HEp-2. Nature of the test: Effect on cytokine level in human Hep2 cells assessed as TNFR2 level pretreated at 64 ug/ml for 24 hrs. In short, it runs like this: as §2
The test system of test [7] is HEp-2. Nature of the test: Effect on cytokine level in human Hep2 cells assessed as MIP5 level pretreated at 64 ug/ml for 24 hrs. A digest of the protocol:
as §2

Test [8] concerns HEp-2. In words: Effect on cytokine level in human Hep2 cells assessed as IFN-gamma level pretreated at 64 ug/ml for 24 hrs. In short, it runs like this: as §2
In test [9] the test system is Escherichia coli. Nature of the test: Inhibition of enteroaggregative Escherichia coli 042 adherence to human HCT-8 cells pretreated at 64 ug/ml for 24 hrs by adherence assay. A digest of the protocol:
as §1

The test system of test [10] is HEp-2. In words: Effect on cytokine level in human Hep2 cells assessed as MMP3 level pretreated at 64 ug/ml for 24 hrs. In short, it runs like this:
as §2

Test [11] has as its system HEp-2. In words: Effect on cytokine level in human Hep2 cells assessed as IL-8 level pretreated at 64 ug/ml for 24 hrs. A digest of the protocol:
as §2

In test [12] the test system is HEp-2. Nature of the test: Effect on cytokine level in human Hep2 cells assessed as VCAM-1 level pretreated at 64 ug/ml for 24 hrs. In short, it runs like this: as §2
Test [13] relates to HEp-2. In words: Effect on cytokine level in human Hep2 cells assessed as IL-12 (p40) level pretreated at 64 ug/ml for 24 hrs. In short, it runs like this:
as §2

The test system of test [14] is HEp-2. In words: Effect on cytokine level in human Hep2 cells assessed as IL-6 level pretreated at 64 ug/ml for 24 hrs. In short, it runs like this:
as §2

The subject of test [15] is HEp-2. Nature of the test: Effect on cytokine level in human Hep2 cells assessed as GM-CSF level pretreated at 64 ug/ml for 24 hrs. In short, it runs like this:
as §2

In test [16] the test system is Escherichia coli. In words: Inhibition of enteroaggregative Escherichia coli 042 adherence to human Hep2 cells using cell supernatants from pretreated at 64 ug/ml for 24 hrs by adherence assay. Conditions: HEp-2. In short, it runs like this:
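Confluent HEp-2 cells were grown 24 h in medium with 64 μg/ml antibiotic, acetone, or nothing. The conditioned medium was dialyzed against PBS (6–8 kDa cutoff, four changes of at least 6 h each, 4°C). EAEC (7 × 10^6/ml) was mixed 1:1 with dialyzed medium and added to untreated HEp-2 slides or cell-free chambers for 3 h, then stained and examined microscopically.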

Test [17] relates to HEp-2. Nature of the test: Effect on cytokine level in human Hep2 cells assessed as RANTES level pretreated at 64 ug/ml for 24 hrs. In short, it runs like this:
as §2

Test [18] concerns HEp-2. Nature of the test: Effect on cytokine level in human Hep2 cells assessed as absence of MIP5 pretreated at 64 ug/ml for 24 hrs. A digest of the protocol: as §2
In test [19] the test system is Escherichia coli. Nature of the test: Inhibition of enteroaggregative Escherichia coli 042 adherence to human Hep2 cells pretreated at 64 ug/ml for 24 hrs by adherence assay. Particulars: HEp-2. In short, it runs like this: as §1
For test [20], the system named is HEp-2. Nature of the test: Effect on cytokine level in human Hep2 cells assessed as TNFRI level pretreated at 64 ug/ml for 24 hrs. In short, it runs like this:
as §2

For test [21], the system named is Escherichia coli. In words: Inhibition of enteroaggregative Escherichia coli 042 adherence to human A549 cells pretreated at 64 ug/ml for 24 hrs by adherence assay. In short, it runs like this:
as §1

The test system of test [22] is HEp-2. In words: Effect on cytokine level in human Hep2 cells assessed as VEGF level pretreated at 64 ug/ml for 24 hrs. A digest of the protocol:
as §2

Test [23] has as its system HEp-2. Nature of the test: Effect on cytokine level in human Hep2 cells assessed as IL-15 level pretreated at 64 ug/ml for 24 hrs. A digest of the protocol:
as §2

Test [24] has as its system HEp-2. Nature of the test: Effect on cytokine level in human Hep2 cells assessed as TGF-beta level pretreated at 64 ug/ml for 24 hrs. A digest of the protocol:
as §2

Data on two compounds can be found in ChEMBL document CHEMBL1240348, “Pretreatment of epithelial cells with rifaximin alters bacterial attachment and internalization profiles” (Antimicrob Agents Chemother, 2010).

The source made the active and inactive calls.

For the compound `CO[C@H]1/C=C/O[C@@]2(C)Oc3c(C)c(O)c4c(O)c(c(/C=N/N5CCN(C)CC5)c(O)c4c3C2=O)NC(=O)/C(C)=C\C=C\[C@H](C)[C@H](O)[C@@H](C)[C@@H](O)[C@@H](C)[C@H](OC(C)=O)[C@@H]1C`, the inhibition result in test [1] is “Active”.

With `CO[C@H]1/C=C/O[C@@]2(C)Oc3c(C)c(O)c4c(O)c(c5c(nc6cc(C)ccn65)c4c3C2=O)NC(=O)/C(C)=C\C=C\[C@H](C)[C@H](O)[C@@H](C)[C@@H](O)[C@@H](C)[C@H](OC(C)=O)[C@@H]1C`, the inhibition result in test [2], in test [5], in [19] and in test [21] was “Active” throughout. For the same compound, the result in test [3], in test [4], in test [6], in test [7], in test [8] and in test [10] was Active. Also, the result in [11], in test [12], in test [13], in test [14], in test [15] and in [17] was Active. In addition, the outcome in test [18], in test [20], in test [22], in [23] and in test [24] was Active. For the same compound, the inhibition result in test [9] and in test [16] was “inactive” throughout.
